We go through six molecules from ChEMBL document CHEMBL4765453, “Phenanthrolinic analogs of quinolones show antibacterial activity against M. tuberculosis” (Eur J Med Chem, 2020).

In brackets after ≈: the same amount, converted by molar mass.

This test deals with Mycobacterium tuberculosis. The experiment in a line: Antibacterial activity against Mycobacterium bovis BCG measured after 7 days by resazurin microtiter assay. Type of test: functional. The settings on record: variant bovis BCG, 168 h, time 7 day. In a few lines:
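Resazurin microtiter assay with two-fold drug dilutions in complete 7H9 broth. Exponential-phase cells are diluted to a final OD600 of 0.005 in 7H9 without Tween. Incubation is 7 days at 37°C, then 0.01% resazurin is added and plates are held 24 h more. MIC is the lowest concentration preventing the blue-to-pink change. Each MIC is determined three times in duplicate experiments.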
`Cn1cc(C(=O)O)c(=O)c2cc([N+](=O)[O-])c3cccnc3c21` gave an MIC90 of 1.4 µM (≈ 0.419 µg/mL).

The molecule `CCOC(=O)c1cn(C)c2c(cc([N+](=O)[O-])c3cccnc32)c1=O` yielded an MIC90 of 2.35 µM (≈ 0.769 µg/mL).

With `CCn1cc(C(=O)O)c(=O)c2cc([N+](=O)[O-])c3cccnc3c21`, the MIC90 turned out to be 2.67 µM (≈ 0.836 µg/mL).

In turn, `CCOC(=O)c1cn(CC)c2c(cc([N+](=O)[O-])c3cccnc32)c1=O` yielded an MIC90 of 2.5 µM (≈ 0.853 µg/mL).

Regarding `NCC[C@H](O)C(=O)N[C@@H]1C[C@H](N)[C@@H](O[C@H]2O[C@H](CN)[C@@H](O)[C@H](O)[C@H]2O)[C@H](O)[C@H]1O[C@H]1O[C@H](CO)[C@@H](O)[C@H](N)[C@H]1O` [AMIKACIN], the MIC90 is 0.46 µM (≈ 0.269 µg/mL).

The molecule `CC1COc2c(N3CCN(C)CC3)c(F)cc3c(=O)c(C(=O)O)cn1c23` (stereo unspecified) [OFLOXACIN] returned an MIC90 of 1.73 µM (≈ 0.625 µg/mL).
